Results as given in ChEMBL document CHEMBL1142241, “Atropisomeric 3-(beta-hydroxyethyl)-4-arylquinolin-2-ones as Maxi-K potassium channel openers” (J Med Chem, 2007).
Values joined by “and” are separate entries in the source; they are usually repeats but may differ in a detail not shown here. Equal values may be shown once.

Columns and labels:
[1] = target: Calcium-activated potassium channel subunit alpha-1 (Homo sapiens) (UniProt Q12791); assay: Activity at human maxi-K hSlo channel expressed in Xenopus oocytes assessed as increase in maxi k current at 10 uM relative to iberiotoxin; format: cell-based; details: Oocyte
In short: (§1)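 Xenopus oocytes injected with 50 ng hSlo cRNA, recorded 2–5 days post-injection. Outward K+ currents evoked from a holding potential of -60 mV over -40 to +140 mV in 20 mV depolarizing steps. Compound applied for 5 min in at least 4–5 oocytes, then 100 nM iberiotoxin for 10 min. Values are % IbTX-sensitive current at peak effect, drug-free control = 100%.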

[2] = target: Calcium-activated potassium channel subunit alpha-1 (Homo sapiens) (UniProt Q12791); assay: Activity at human maxi-K hSlo channel expressed in Xenopus oocytes assessed as increase in maxi k current at 20 uM relative to iberiotoxin; format: cell-based; details: Oocyte; in short: as §1
Serum = assay: Stability in human serum at 1 mM in 37 degC upto 30 hrs; format: ADME, cell-free; details: 1000 µM
In short: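 Pooled human serum prewarmed 5 min at 37 °C; test agent added from 0.1 M DMSO stock to final 1 mM in serum with 1% DMSO, held at 37 °C. Racemization followed by supercritical fluid chromatography on a chiral column over 30 h.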

[3] = target: Calcium-activated potassium channel subunit alpha-1 (Homo sapiens) (UniProt Q12791); assay: Activity at human maxi-K hSlo channel expressed in Xenopus oocytes assessed as increase in maxi k current at 5 uM relative to iberiotoxin; format: cell-based; details: Oocyte; in short: as §1

Calcium-activated potassium channel subunit alpha-1 (Homo sapiens), sequence (Q12791 whole entry): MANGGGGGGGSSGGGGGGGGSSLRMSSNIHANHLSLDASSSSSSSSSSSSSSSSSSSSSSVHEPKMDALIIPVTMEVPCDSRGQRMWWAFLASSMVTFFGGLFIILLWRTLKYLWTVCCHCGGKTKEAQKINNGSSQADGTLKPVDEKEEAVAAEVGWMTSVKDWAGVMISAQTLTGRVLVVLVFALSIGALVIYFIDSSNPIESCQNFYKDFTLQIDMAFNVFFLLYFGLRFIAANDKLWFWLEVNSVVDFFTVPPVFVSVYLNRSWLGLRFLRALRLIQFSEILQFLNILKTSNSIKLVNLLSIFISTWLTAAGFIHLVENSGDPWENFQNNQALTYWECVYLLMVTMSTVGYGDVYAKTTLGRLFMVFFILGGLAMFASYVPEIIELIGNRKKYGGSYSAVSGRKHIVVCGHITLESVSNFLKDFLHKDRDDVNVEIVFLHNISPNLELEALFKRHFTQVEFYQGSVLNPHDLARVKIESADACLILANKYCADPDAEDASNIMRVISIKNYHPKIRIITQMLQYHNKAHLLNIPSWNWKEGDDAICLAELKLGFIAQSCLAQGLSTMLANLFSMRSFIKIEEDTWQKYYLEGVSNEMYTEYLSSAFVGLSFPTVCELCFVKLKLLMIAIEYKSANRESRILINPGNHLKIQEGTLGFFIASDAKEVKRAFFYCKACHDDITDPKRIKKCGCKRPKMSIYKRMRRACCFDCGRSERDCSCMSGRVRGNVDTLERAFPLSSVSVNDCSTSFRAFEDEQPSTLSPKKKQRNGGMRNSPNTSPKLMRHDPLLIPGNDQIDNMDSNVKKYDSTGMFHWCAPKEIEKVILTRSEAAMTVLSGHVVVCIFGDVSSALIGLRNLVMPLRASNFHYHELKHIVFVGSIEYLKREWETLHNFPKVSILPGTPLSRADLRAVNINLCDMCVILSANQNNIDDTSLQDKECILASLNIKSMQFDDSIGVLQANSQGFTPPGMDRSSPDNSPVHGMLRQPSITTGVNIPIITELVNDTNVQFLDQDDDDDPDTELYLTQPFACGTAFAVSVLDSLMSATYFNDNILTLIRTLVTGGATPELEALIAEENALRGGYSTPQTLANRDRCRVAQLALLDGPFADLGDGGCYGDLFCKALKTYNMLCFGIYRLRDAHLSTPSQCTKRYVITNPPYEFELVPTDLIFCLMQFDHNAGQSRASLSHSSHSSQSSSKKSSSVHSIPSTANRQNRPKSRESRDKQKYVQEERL

For `O=c1[nH]c2ccc(C(F)(F)F)cc2c(-c2cc(Cl)ccc2O)c1CCO` [BMS-223131], the Activity [1] was 214% and 292% and 259%, the Activity [2] was 253% and the Stability (Serum) was “Stable”.
Compound `Cn1c(=O)c(CCO)c(-c2cc(Cl)cc(CC(O)CO)c2O)c2cc(C(F)(F)F)ccc21` (stereo not given) has an Activity [2] of 112%.
`CCCc1cc(Cl)cc(-c2c(CCO)c(=O)n(C)c3ccc(C(F)(F)F)cc23)c1O` gave an Activity [1] of 127%.
`Cn1c(=O)c(CCO)c(-c2cc(Cl)cc(CCCO)c2O)c2cc(C(F)(F)F)ccc21` showed an Activity [2] of 164%.
`Cn1c(=O)c(CCO)c(-c2cc(Cl)ccc2O)c2cc(C(F)(F)F)ccc21` was tested, and the Activity [1] was 361% and 184% and 257% and the Activity [2] was 296%.
With `CC(C)Cc1cc(Cl)cc(-c2c(CCO)c(=O)n(C)c3ccc(C(F)(F)F)cc23)c1O` the Activity [3] was 96.5%.
Compound `C=C(C)Cc1cc(Cl)cc(-c2c(CCO)c(=O)n(C)c3ccc(C(F)(F)F)cc23)c1O` has an Activity [1] of 114%.
